For data set [1], the target named is T1, Integrin alpha-V (Homo sapiens, UniProt P06756). Kind of data set: Inhibition of integrin alphaV receptor-mediated adhesion of human PC3 cells to vitronectin after 1 hr by toluidine blue staining. It is filed as cell-based. Conditions: pc-3; call rule not given here. In a few lines:
(§1)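 Wells were coated 2 h at room temperature with human vitronectin and blocked 1 h with 1% BSA. Tumor cells in serum-free medium with 1% BSA were plated with compounds at 0.1 to 100 and incubated 1 h. Cells were washed with PBS, fixed 10 min in 4% paraformaldehyde and stained 10 min with 1% toluidine blue.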

Data set [2] has as its system A2780. Kind of data set: Antitumor activity against human A2780 cells xenografted in nude mouse assessed as tumor volume inhibition at 16.3 mg/kg, sc QD for 5 days. It is filed as functional, organism-based. Set-up: dose 16.3 mg/kg. A digest of the protocol:
(§2)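 Nude mice bearing A2780 human ovarian carcinoma xenografts were dosed from day 2 after tumor injection, either ip every fourth day ×4 or sc daily ×5, at 10 mL/kg. Tumor volume was calculated from the shortest and longest diameters on day 16 or 17. TVI% is relative to vehicle-treated controls (mean ± SE, Mann–Whitney). Body weight was monitored for toxicity.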
A general note: Xenograft models place foreign cells or tissue in a host animal.

Data set [3] addresses T2, Integrin alpha-V/beta-3 (Homo sapiens, UniProt P05106+P06756). Description: Displacement of [125I]echistatin from integrin alphaVbeta3 receptor after 3 hrs by gamma counting. It is filed as protein-complex assay. On the technique in general: Displacement assays read how much labelled ligand stays bound in the presence of the test substance.
Target sequence in this assay (P05106 27-788 limits assumed): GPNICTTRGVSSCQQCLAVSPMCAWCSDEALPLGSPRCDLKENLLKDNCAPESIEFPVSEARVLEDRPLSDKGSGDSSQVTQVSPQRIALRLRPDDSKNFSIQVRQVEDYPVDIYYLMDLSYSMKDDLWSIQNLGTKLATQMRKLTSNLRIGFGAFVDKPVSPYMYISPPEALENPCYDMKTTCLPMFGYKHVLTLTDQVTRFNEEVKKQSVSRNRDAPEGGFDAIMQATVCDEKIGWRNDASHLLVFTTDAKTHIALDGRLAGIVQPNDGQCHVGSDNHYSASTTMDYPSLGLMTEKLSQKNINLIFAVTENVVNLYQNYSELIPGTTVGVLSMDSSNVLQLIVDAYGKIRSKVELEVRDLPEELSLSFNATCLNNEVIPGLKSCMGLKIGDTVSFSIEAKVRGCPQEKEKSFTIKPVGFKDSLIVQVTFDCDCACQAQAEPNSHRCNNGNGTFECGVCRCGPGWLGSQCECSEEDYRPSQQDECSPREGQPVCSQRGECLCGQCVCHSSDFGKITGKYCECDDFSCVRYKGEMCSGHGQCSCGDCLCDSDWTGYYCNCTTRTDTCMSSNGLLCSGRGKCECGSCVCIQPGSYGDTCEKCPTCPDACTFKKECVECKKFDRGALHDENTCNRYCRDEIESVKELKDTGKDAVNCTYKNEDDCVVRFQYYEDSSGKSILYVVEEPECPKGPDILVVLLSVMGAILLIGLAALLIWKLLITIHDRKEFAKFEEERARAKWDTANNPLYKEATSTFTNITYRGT
Target sequence in this assay (P06756 31-889 limits assumed): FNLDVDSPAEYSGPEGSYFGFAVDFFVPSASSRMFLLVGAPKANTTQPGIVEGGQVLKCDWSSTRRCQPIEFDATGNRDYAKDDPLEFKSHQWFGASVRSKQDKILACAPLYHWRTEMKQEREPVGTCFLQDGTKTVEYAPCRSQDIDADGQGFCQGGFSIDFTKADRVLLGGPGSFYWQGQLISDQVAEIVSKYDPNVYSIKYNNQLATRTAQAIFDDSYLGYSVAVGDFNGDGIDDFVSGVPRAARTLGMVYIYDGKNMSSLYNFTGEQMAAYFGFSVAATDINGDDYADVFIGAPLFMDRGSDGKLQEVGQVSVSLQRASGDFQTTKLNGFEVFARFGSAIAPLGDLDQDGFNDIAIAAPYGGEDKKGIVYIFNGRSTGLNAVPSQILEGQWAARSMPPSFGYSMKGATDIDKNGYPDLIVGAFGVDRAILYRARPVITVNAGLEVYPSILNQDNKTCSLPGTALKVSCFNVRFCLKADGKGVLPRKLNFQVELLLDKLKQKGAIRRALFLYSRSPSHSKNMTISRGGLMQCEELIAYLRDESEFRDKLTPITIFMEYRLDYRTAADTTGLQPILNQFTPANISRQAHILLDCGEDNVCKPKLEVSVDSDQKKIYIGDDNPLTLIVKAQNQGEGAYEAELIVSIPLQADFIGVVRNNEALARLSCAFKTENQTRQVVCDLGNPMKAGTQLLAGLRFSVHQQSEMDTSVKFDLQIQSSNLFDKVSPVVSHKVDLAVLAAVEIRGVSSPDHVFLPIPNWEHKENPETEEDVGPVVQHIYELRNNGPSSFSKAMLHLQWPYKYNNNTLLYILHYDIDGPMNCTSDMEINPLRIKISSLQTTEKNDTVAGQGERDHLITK
Target sequence in this assay (P06756 891-1048 limits assumed): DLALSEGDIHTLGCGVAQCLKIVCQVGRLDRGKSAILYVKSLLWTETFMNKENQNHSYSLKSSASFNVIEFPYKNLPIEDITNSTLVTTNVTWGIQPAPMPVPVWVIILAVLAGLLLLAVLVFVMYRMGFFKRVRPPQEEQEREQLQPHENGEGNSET
Data set [4] deals with A2780. Kind of data set: Antitumor activity against human A2780 cells xenografted in nude mouse assessed as tumor volume inhibition at 0.42 mg/kg, sc QD for 5 days measured after 17 days of tumor implantation relative to control. It counts as functional. Conditions: route subcutaneous. A digest of the protocol:
as §2

Data set [5] relates to A498. Description: Cytotoxicity against human A498 cells after 72 hrs by sulforhodamine B assay. The following applies: A498, 72 h. It is filed as functional, cell-based. A digest of the protocol: (§3)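 Tumor cells were seeded in 96-well plates and exposed the next day to a range of drug concentrations for 72 h. Surviving cells were quantified by sulforhodamine B staining, and IC50 ± SD was derived by curve fitting.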
(In general: In SRB staining, fixed cells bind dye roughly in proportion to their protein.)

Data set [6] has as its system A2780. Kind of data set: Cytotoxicity against human A2780 cells after 72 hrs by sulforhodamine B assay. Conditions: A2780, 72 h. It counts as functional, cell-based. In a few lines:
as §3

In data set [7] the test system is A498. Description: Cellular uptake in human A498 cells at 0.064 uM after 5 hrs by HPLC-FL analysis. It is filed as ADME, cell-based. The following applies: a498, 5 h. In a few lines:
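A-498 cells (6.2 × 10⁵) were seeded in dishes and dosed 24 h later, then sampled at 5, 24, 48 and 72 h. Cells were PBS-washed, scraped, pelleted, lysed by five freeze–thaw cycles, and extracted with methanol/acetonitrile (1:1). Culture medium was extracted the same way. Analysis was by isocratic HPLC-FL (30% CH₃CN / 70% 0.1 M AcOH with 0.1% TEA, pH about 3.5), and lysate protein was measured by Bradford assay.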

Data set [8] deals with Mus musculus. Description: AUC (0 to infinity) in nude mouse xenografted with human A2780 cells at 0.42 mg/kg, sc QD for 5 days. It is filed as ADME, organism-based. Set-up: time infinity, dose 0.42 mg/kg, route subcutaneous. Conditions: in vivo, 120 h.
The subject of data set [9] is PC-3. Description: Cytotoxicity against human PC3 cells after 72 hrs by sulforhodamine B assay. It counts as functional, cell-based. Conditions: PC-3, 72 h. In a few lines: as §3
Data set [10] deals with T1, Integrin alpha-V. Description: Binding affinity to integrin alphaV receptor in human PC3 cells. It is filed as cell-based. The following applies: PC-3. In a few lines:
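Tumor cells in serum-free medium with 1% BSA were plated for 1 h on wells precoated with 5 µg/ml human vitronectin and blocked with 1% BSA. Compounds were tested at 0.1–100 µM. Adherent cells were fixed with 4% paraformaldehyde, stained with 1% toluidine blue, solubilized in 1% SDS and read by absorbance. IC50 ± SD from curve fitting.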

Data set [11] has as its target T3, Integrin alpha-V/beta-5 (Homo sapiens, UniProt P06756+P18084). Kind of data set: Binding affinity to integrin alphaVbeta5 receptor in human A498 cells. It counts as cell-based.
The target in data set [12] is T3, Integrin alpha-V/beta-5. Kind of data set: Binding affinity to integrin alphaVbeta5 receptor in human A2780 cells. It is filed as cell-based.
Data set [13] deals with T3, Integrin alpha-V/beta-5. Kind of data set: Inhibition of integrin alphaVbeta5 receptor-mediated adhesion of human A498 cells to vitronectin after 1 hr by toluidine blue staining. It is filed as cell-based. A digest of the protocol: as §1
Target sequence in this assay (P06756 31-889 limits assumed): as the sequence (P06756 31-889 limits assumed) above
Target sequence in this assay (P06756 891-1048 limits assumed): as the sequence (P06756 891-1048 limits assumed) above
Target sequence in this assay (P18084 24-799 limits assumed): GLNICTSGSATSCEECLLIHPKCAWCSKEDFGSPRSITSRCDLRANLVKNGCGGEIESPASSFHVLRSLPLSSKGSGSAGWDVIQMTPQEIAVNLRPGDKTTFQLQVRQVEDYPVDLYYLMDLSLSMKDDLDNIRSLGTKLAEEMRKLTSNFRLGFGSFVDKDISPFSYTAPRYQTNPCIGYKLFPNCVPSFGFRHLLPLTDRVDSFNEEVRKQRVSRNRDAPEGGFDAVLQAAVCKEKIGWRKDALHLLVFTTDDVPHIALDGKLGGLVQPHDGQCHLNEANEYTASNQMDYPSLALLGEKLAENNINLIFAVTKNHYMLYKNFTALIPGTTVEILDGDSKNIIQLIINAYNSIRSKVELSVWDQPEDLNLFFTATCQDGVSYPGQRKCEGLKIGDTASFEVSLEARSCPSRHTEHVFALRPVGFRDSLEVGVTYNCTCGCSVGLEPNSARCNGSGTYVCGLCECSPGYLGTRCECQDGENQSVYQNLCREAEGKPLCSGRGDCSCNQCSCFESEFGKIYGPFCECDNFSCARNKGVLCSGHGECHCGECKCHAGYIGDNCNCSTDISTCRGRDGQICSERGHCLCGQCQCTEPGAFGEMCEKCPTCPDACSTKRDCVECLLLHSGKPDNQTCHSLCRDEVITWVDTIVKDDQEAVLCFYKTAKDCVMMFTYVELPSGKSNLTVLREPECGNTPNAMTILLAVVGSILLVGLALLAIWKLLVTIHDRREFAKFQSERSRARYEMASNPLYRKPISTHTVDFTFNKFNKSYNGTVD
The target in data set [14] is T2, Integrin alpha-V/beta-3. Description: Inhibition of integrin alphaVbeta3 receptor-mediated adhesion of human A498 cells to vitronectin after 1 hr by toluidine blue staining. It counts as cell-based. In a few lines:
as §1
Target sequence in this assay (P05106 27-788 limits assumed): as the sequence (P05106 27-788 limits assumed) above
Target sequence in this assay (P06756 31-889 limits assumed): as the sequence (P06756 31-889 limits assumed) above
Target sequence in this assay (P06756 891-1048 limits assumed): as the sequence (P06756 891-1048 limits assumed) above

Data set [15] has as its target T2, Integrin alpha-V/beta-3. Description: Binding affinity to integrin alphaVbeta3 receptor in human A498 cells. It counts as cell-based.
The target of data set [16] is T3, Integrin alpha-V/beta-5. Description: Inhibition of integrin alphaVbeta5 receptor-mediated adhesion of human A2780 cells to vitronectin after 1 hr by toluidine blue staining. It counts as cell-based. In a few lines: as §1
Target sequence in this assay (P06756 31-889 limits assumed): as the sequence (P06756 31-889 limits assumed) above
Target sequence in this assay (P06756 891-1048 limits assumed): as the sequence (P06756 891-1048 limits assumed) above
Target sequence in this assay (P18084 24-799 limits assumed): as the sequence (P18084 24-799 limits assumed) above
In data set [17] the target is T3, Integrin alpha-V/beta-5. Description: Displacement of [125I]echistatin from integrin alphaVbeta5 receptor after 3 hrs by gamma counting. It is filed as protein-complex assay.
Target sequence in this assay (P06756 31-889 limits assumed): as the sequence (P06756 31-889 limits assumed) above
Target sequence in this assay (P06756 891-1048 limits assumed): as the sequence (P06756 891-1048 limits assumed) above
Target sequence in this assay (P18084 24-799 limits assumed): as the sequence (P18084 24-799 limits assumed) above

T1 sequence (P06756 31-889 limits assumed): as the sequence (P06756 31-889 limits assumed) above
T1 sequence (P06756 891-1048 limits assumed): as the sequence (P06756 891-1048 limits assumed) above

For `CC[C@@]1(O)C(=O)OCc2c1cc1n(c2=O)Cc2c-1nc1ccccc1c2/C=N\OCCN`, the half-maximal inhibitory concentration (IC50) entry in data set [1] is “Not Active”; in [3] it was “Not Active”; in [5], 0.064 µM; in data set [6], 0.0049 µM; in data set [9] it was 0.36 µM. Moreover, the inhibition result in data set [2] was “Toxic”. Moreover, the inhibition in vivo at 0.42 mg/kg in data set [4] was 43%. Further, in [7], the Drug uptake entry is listed as “Active”. The AUC in data set [8] was 2 µg/h/mL.

As for `N=C(N)NCCC[C@@H]1NC(=O)[C@H](c2ccc(CNC(=O)COCCOCCOCC(=O)O)cc2)NC(=O)[C@@H](Cc2ccccc2)NC(=O)[C@H](CC(=O)O)NC(=O)CNC1=O`, the Activity result in data set [10], in data set [11], in data set [12] and in data set [15] was “Dose-dependent effect” each time. The concentration for half-maximal inhibition (IC50) in data set [13] is 10.7 µM; in data set [3] (read-out: IC50), 0.004 µM; in data set [14] it was 10.7 µM; in [16] it was 12.3 µM; in data set [17], 0.00035 µM; in data set [5] it was greater than 1000 µM. Besides, the IC50 in data set [6] and in [9] was greater than 1000 µM throughout.

With `CC[C@@]1(O)C(=O)OCc2c1cc1n(c2=O)Cc2c-1nc1ccccc1c2C=O`, the values for the half-maximal inhibitory concentration (IC50) in data set [6] and in data set [9] were 0.003 µM and 0.13 µM, respectively.

For the compound `CC[C@@]1(O)C(=O)OCc2c1cc1n(c2=O)Cc2c-1nc1ccccc1c2CCC=O`, the IC50 in data set [6] is 0.015 µM; in [9], 0.12 µM.

Consider `N=C(N)NCCC[C@@H]1NC(=O)[C@H](c2ccc(CNC(=O)CCC(=O)O)cc2)NC(=O)[C@@H](Cc2ccccc2)NC(=O)[C@H](CC(=O)O)NC(=O)CNC1=O`, for which the Activity result in [10], in data set [11], in data set [12] and in [15] was “Dose-dependent effect” each time. For the same compound, the half-maximal inhibitory concentration (IC50) was 34 µM in data set [13]; 0.0376 µM in data set [3] (read-out: IC50); 34 µM in data set [14]; 9.5 µM in [16]; 0.0051 µM in [17]; greater than 1000 µM in data set [5]. In addition, the IC50 in data set [6] and in data set [9] was greater than 1000 µM each time.

Consider `N=C(N)NCCC[C@@H]1NC(=O)[C@H](c2ccc(CNC(=O)COCCOCCOCC(=O)NN)cc2)NC(=O)[C@@H](Cc2ccccc2)NC(=O)[C@H](CC(=O)O)NC(=O)CNC1=O`, for which the IC50 in data set [3] (read-out: IC50) was 0.0038 µM; in data set [16], 11.8 µM; in data set [17] it was 0.00065 µM; in [6], greater than 1000 µM; in data set [9], greater than 1000 µM.

What is called IC50 is the point on the concentration scale where inhibition reaches its midpoint. What is called inhibition in vivo is the drop in the measured response relative to a control, in per cent.
